The values that follow come from ChEMBL document CHEMBL4715918, “Syntheses and evaluation of acridone-naphthalimide derivatives for regulating oncogene PDGFR-β expression” (Bioorg Med Chem, 2021).

Assay [1] is described as follows: Binding affinity to 5'-FAM-GCGTCCACCCTCCCTGCCCCGCCGCCCCCCCTTCTCCCAGC-TAMRA-3' i-motif DNA (unknown origin) assessed as unfolding i-motif structure by measuring reduction in I585/I518 ratio at 2 to 10 equiv by FRET assay. As to conditions: dose 2-10 equiv. Summed up:
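FRET probe dual-labelled FAM donor/TAMRA acceptor, annealed, 10 µM in 30 mM BPES buffer with 1 mM EDTA, 100 mM KCl; compound added in equal volume. Emission 500–700 nm recorded, corrected for compound signal in the same buffer; I585/I518 ratio compared. The i-motif forms at pH 6.2 and unfolds at pH 6.4.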

Assay [2] relates to Quadruplex DNA. The experiment in a line: Binding affinity to 5'-FAM-GGGAGAAGGGGGGGCGGCGGGGCAGGGAGGGTGGAC-TAMRA-3' G4-quadruplex DNA (unknown origin) assessed as stabilization G4-quadruplex structure by measuring increase in I585/I518 ratio by FRET assay. Type of assay: nucleic-acid assay. The settings on record: dose 2-10 equiv. Summed up: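 FRET probe dual-labelled FAM/TAMRA, annealed, 10 µM in 10 mM Tris-HCl pH 7.4 with 10 mM KCl; compound added in equal volume. Emission 500–700 nm recorded, corrected for compound signal in the same buffer; I585/I518 ratio compared.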

A short description of assay [3]: Binding affinity to FAM-labeled 5'-biotin-d[TATAGCTATA-HEG-TATAGCTATA]- 3' duplex DNA (unknown origin) by microscale thermophoresis assay. The method, boiled down: (§1)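 Microscale thermophoresis with DNA held constant at 1 µM. Compound serially diluted 3:4 from 10 µM over 12 points. Samples run in standard glass capillaries with LED and laser power both at 20%. KD derived by fitting.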
(In MST a laser heats a spot of the sample, and binding alters the fluorescence response.)

The nature of assay [4]: Binding affinity to FAM-labeled 5'-biotin-d [GCGTCCACCCTCCCTGCCCCGCCGCCCCCCCITCTCCCAGC]-3' i-motif DNA (unknown origin) by microscale thermophoresis assay. The method, boiled down: as §1
Assay [5] relates to Quadruplex DNA. Kind of assay: Binding affinity to 5'-biotin-d [GCTGGGAGAAGGGGGGGCGGCGGGGCAGGGAGGGTGGACGC]-3' G4-quadruplex DNA (unknown origin) assessed as change in melting temperature at 10 uM by CD spectroscopy. The class given is nucleic-acid assay. The method, boiled down: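 Oligomer 2 µM in Tris-HCl pH 7.4, annealed (95 °C for 5 min, slow cooling, 4 °C overnight). Ligand 10 µM. CD ellipticity followed at 263 nm over 25–95 °C; ΔTm taken against DNA alone.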

Assay [6] has as its target Quadruplex DNA. The experiment in a line: Binding affinity to FAM-labeled 5'-biotin-d [GCTGGGAGAAGGGGGGGCGGCGGGGCAGGGAGGGTGGACGC]-3' G4-quadruplex DNA (unknown origin) by microscale thermophoresis assay. Type of assay: nucleic-acid assay. The method, boiled down: as §1
The nature of assay [7]: Binding affinity to 5'-biotin-d [GCGTCCACCCTCCCTGCCCCGCCGCCCCCCCITCTCCCAGC]-3' i-motif DNA (unknown origin) assessed as change in melting temperature at 10 uM by CD spectroscopy. The method, boiled down: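 Oligomer 2 µM in BPES buffer pH 5.5, heated to 95 °C for 5 min, cooled slowly and held at 4 °C overnight. Ligand 10 µM. CD ellipticity followed at 288 nm from 25–95 °C (1 mm cuvette); Tm derived, ΔTm against DNA alone.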

Assay [8] deals with MCF7. The experiment in a line: Binding affinity to wild type PDGFRbeta promoter (unknown origin) in human MCF7 cells assessed as down regulation of PDGFRbeta mRNA expression at 1.25 to 20 uM after 12 hrs by RT-PCR analysis. The class given is cell-based. As to conditions: dose 1.25-20 µM.

Activity calls are given as the source filed them. The rule behind the calls is not given here.

A word on the Kd: it is the constant that tells how readily two partners part at equilibrium. High values mean a looser complex, low ones a tighter complex. One may read the ΔTm as the change in melting temperature against a reference sample. For `C[n+]1ccc(-c2c3nc(c(-c4cc[n+](C)cc4)c4ccc([nH]4)c(-c4cc[n+](C)cc4)c4ccc([nH]4)c(-c4cc[n+](C)cc4)c4nc2C=C4)C=C3)cc1` [TMPYP4], the result in assay [1] was inactive. Further, the Activity entry in assay [2] and in assay [8] was “Dose-dependent effect” throughout. The Kd in assay [3] is 1310 µM; in assay [4] it was 463 µM; in assay [6], 3.96 µM. The ΔTm is more than 20 °C in assay [5] and 0.11 °C in assay [7].
